Measurements from ChEMBL document CHEMBL1165905, “Synthesis of methyl-substituted xanthotoxol to clarify prooxidant effect of methyl on radical-induced oxidation of DNA” (Eur J Med Chem, 2010).
Calls of active or inactive are those of the source. The calls are words filed in the database; no cut-off is given here.

How the values were obtained:
[1] = Antioxidant activity against beta-carotene and linoleic acid assessed as inhibition of bleaching of beta-carotene at 13.3 uM measured up to 540 mins by autooxidation assay; assay type: functional
How it was run: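 β-Carotene–linoleic acid emulsion with compound at 13.3 μM. Bleaching of β-carotene by peroxyl radicals from linoleic acid autoxidation was followed as absorbance at 460 nm and plotted against time.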

[2] = system: Radical scavenging activity; assay: Antioxidant activity assessed as DPPH radical scavenging activity measured up to 300 mins; assay type: functional
How it was run: (§1)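 Radical was dissolved in ethanol to about 1.00 absorbance: DPPH read at 517 nm, galvinoxyl at 428 nm. Compound in ethanol was added at 200 μM final and absorbance decay recorded. Percent scavenged = (1 − Abs_detect/Abs_ref) × 100, plotted against incubation time.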

[3] = Antioxidant activity assessed as galvinoxyl radical scavenging activity measured up to 210 mins; assay type: functional; how it was run: as §1
[4] = Antioxidant activity assessed as protection against Cu(2+)/[…]-induced DNA damage up to 180 mins by TBARS assay; assay type: functional
How it was run: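 DNA (2.0 mg/mL), CuSO4 (5.0 mM) and GSH (3.0 mM) in phosphate buffer (6.1 mM Na2HPO4, 3.9 mM NaH2PO4). Compound added from DMSO at 0.2 mM final. Incubated at 37 °C, with three tubes removed every 30 min and stopped with EDTA (30.0 mM final). TBARS read in the n-butanol layer at 535 nm. Oxidative percentage = (A_x/A_0) × 100 at 150 min relative to control.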

[5] = Antioxidant activity assessed as protection against […]-induced oxidation of DNA […]; assay type: functional
[6] = Antioxidant activity assessed as protection against […]-induced oxidation of DNA at 80 uM up to 675 mins

IC50 [2] [µM]	IC50 [3] [µM]	Compound	Activity [1]	Activity [4]	Activity [5]	Activity [6]
119	170	Cc1coc2c(O)c3oc(=O)cc(C)c3cc12	Active	Active	Active	Active
81.5	173	Cc1cc(=O)oc2c(O)c3occc3cc12	Active	Active	Active	Active

Compound	IC50 [2] [µM]	IC50 [3] [µM]	Activity [1]	Activity [4]	Activity [5]	Activity [6]
O=c1ccc2cc3ccoc3c(O)c2o1 [XANTHOTOXOL]	69.6	188	Active	Active	Active	Active
